Reference: ChEMBL document CHEMBL2396599, “Design of cell-permeable stapled peptides as HIV-1 integrase inhibitors” (J Med Chem, 2013)
Starred links: 1 amine or outer side, 2 acyl side, 3 side chain; linkers in the order of their positions; H or OH if unused. Positions of bridges follow the written chain, without caps; N, C: chain ends. Non-standard residues stand in square brackets, D forms with d. Residues, ends and D or L forms follow the SMILES beside them. αMeNva(5-ylidene) = C[C@@](CCC=[*:3])(N[*:1])C(=O)[*:2]; X1 = C[C@@](CCCCC=[*:3])(N[*:1])C(=O)[*:2]; X3 = C=CCCCC[C@](C)(N[*:1])C(=O)[*:2]; X2 = C=CC[C@](C)(N[*:1])C(=O)[*:2]; S5 = C=CCCC[C@](C)(N)C(=O)O

What was measured:
[1] = molecular target: T1, Human immunodeficiency virus type 1 integrase (Human immunodeficiency virus 1, UniProt Q7ZJM1); experiment: Inhibition of wild type HIV-1 integrase strand transfer activity after 30 mins
T1 sequence (Q7ZJM1 whole entry): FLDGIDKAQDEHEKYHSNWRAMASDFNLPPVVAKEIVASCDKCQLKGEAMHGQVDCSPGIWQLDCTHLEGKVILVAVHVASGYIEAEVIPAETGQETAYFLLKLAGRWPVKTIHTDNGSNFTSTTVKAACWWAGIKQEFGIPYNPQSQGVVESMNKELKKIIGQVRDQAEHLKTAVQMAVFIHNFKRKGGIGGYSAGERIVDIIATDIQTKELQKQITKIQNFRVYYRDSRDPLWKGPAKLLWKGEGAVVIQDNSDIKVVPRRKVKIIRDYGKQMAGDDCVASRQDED
Method in brief: (§1)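 IC₅₀ is the concentration giving 50% inhibition of HIV-1 integrase enzymatic activity, determined separately for 3′-processing and for strand transfer.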

[2] = molecular target: T1, Human immunodeficiency virus type 1 integrase; experiment: Inhibition of wild type HIV-1 integrase 3' processing activity after 30 mins; method in brief: as §1
[3] = Cytotoxicity against human MT4 cells by MTT assay; format: cell-based
Method in brief: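 CC₅₀ was the concentration causing 50% death of MT-4 cells, in the same cells used for the HIV-1 cytoprotection assay. This value feeds the CC₅₀/EC₅₀ ratio.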

[4] = tested on: Human immunodeficiency virus 1; experiment: Antiviral activity against Human immunodeficiency virus 1 infected in human MT4 cells assessed as inhibition of virus-induced cytopathic effect by MTT assay; format: functional, organism-based; conditions: Human immunodeficiency virus 1, MT4
Method in brief: (§2)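 Antiviral activity taken as the concentration giving 50% protection of HIV-1-infected MT-4 cells. Cytotoxicity was read as 50% cell death in the same cells. Therapeutic index = CC₅₀/EC₅₀.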

[5] = Therapeutic index, ratio of CC50 for human MT4 cells to EC50 for Human immunodeficiency virus 1; format: cell-based; conditions: read-out: Ratio CC50/EC50; method in brief: as §2
[6] = molecular target: T1, Human immunodeficiency virus type 1 integrase; experiment: Inhibition of HIV-1 His6-tagged integrase assessed as inhibition of LEDGF/p75-integrase interaction incubated 30 mins prior to flag-tagged LEDGF/p75 addition measured after 1 hr by AlphaScreen assay
Method in brief: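 IC₅₀ is the concentration giving 50% inhibition of the interaction between LEDGF/p75 and HIV-1 integrase.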

[7] = tested on: Human immunodeficiency virus; experiment: Antiviral activity against AMD3100-resistant Human immunodeficiency virus; format: functional, organism-based; conditions: Human immunodeficiency virus 1
[8] = tested on: MT4; experiment: Cellular uptake in human MT4 cells at 10 to 500 uM after 1 hr by confocal microscopy; format: ADME, cell-based; conditions: mt4, 1 h
Method in brief: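 Fluorescein-labelled peptides were incubated with MT-4 cells for 1 h. Confocal z-stacks were taken at 0.3 step, with FITC excited at 488 nm and a cell-membrane dye at 543 nm.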

[9] = Drug uptake in human CEM cell nucleus at 40 uM after 1 to 3 hrs by Draq5 staining-based confocal microscopy; format: ADME; conditions: ccrf-cem
Method in brief: (§3)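 CEM, HCT116 and Panc-1 cells were treated with the fluorescein-labelled stapled peptide for 3 h. Uptake was imaged by confocal microscopy with Draq5 nuclear staining.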

[10] = Cellular uptake in human HCT116 cell cytoplasm at 40 uM after 1 to 3 hrs by Draq5 staining-based confocal microscopy; format: ADME; conditions: hct-116, 40 µM; method in brief: as §3
[11] = Drug uptake in human PANC1 cell nucleus at 40 uM after 1 to 3 hrs by Draq5 staining-based confocal microscopy; format: ADME; conditions: panc-1, 40 µM; method in brief: as §3
[12] = Cellular uptake in human PANC1 cell cytoplasm at 40 uM after 1 to 3 hrs by Draq5 staining-based confocal microscopy; format: ADME; conditions: panc-1, 40 µM; method in brief: as §3
[13] = Cellular uptake in human CEM cytoplasm at 40 uM after 1 to 3 hrs by Draq5 staining-based confocal microscopy; format: ADME; method in brief: as §3
[14] = Drug uptake in human HCT116 cell nucleus at 40 uM after 1 to 3 hrs by Draq5 staining-based confocal microscopy; format: ADME; conditions: hct-116, 40 µM; method in brief: as §3

Structure (SMILES) | IC50 [1] [µM] | IC50 [2] [µM] | IC50 [6] [µM] | Drug uptake [8] | Drug uptake [9] | Drug uptake [10] | Drug uptake [11] | Drug uptake [12] | Drug uptake [13] | Drug uptake [14] | CC50 [3] [µM] | EC50 [4] [µM] | selectivity ratio [5] | EC50 [7] [µM]
C=CCCC[C@](C)(NC(=O)CNC(=O)[C@H](C)NC(=O)[C@H](CC(C)C)NC(=O)[C@](C)(CCCC=C)NC(=O)[C@H](CC(C)C)NC(=O)[C@H](CC(C)C)NC(=O)[C@H](Cc1ccccc1)NC(=O)[C@H](Cc1ccc(O)cc1)NC(=O)[C@H](C)NC(=O)[C@@H](N)[C@@H](C)O)C(=O)N[C@@H](Cc1c[nH]c2ccccc12)C(=O)O (H-TAYFLL[S5]LAG[S5]W-OH) | > 100 | > 100 |  |  |  |  |  |  |  |  |  |  |  | 
CC(C)C[C@H](NC(=O)[C@H](Cc1ccccc1)NC(=O)[C@H](Cc1ccc(O)cc1)NC(=O)[C@H](C)NC(=O)[C@@H](N)[C@@H](C)O)C(=O)N[C@@H](CC(C)C)C(=O)N[C@@]1(C)CCC/C=C/CCC[C@@](C)(C(=O)N[C@@H](Cc2c[nH]c3ccccc23)C(=O)O)NC(=O)CNC(=O)[C@H](C)NC(=O)[C@H](CC(C)C)NC1=O (H-TAYFLL[S5]LAG[S5]W-OH; staple (E) 7-11) | > 100 | > 100 |  |  |  |  |  |  |  |  |  |  |  | 
C=CCCC[C@](C)(NC(=O)[C@H](CC(C)C)NC(=O)[C@@H](NC(=O)[C@H](CC(C)C)NC(=O)[C@](C)(CCCC=C)NC(=O)[C@H](Cc1ccccc1)NC(=O)[C@H](Cc1ccc(O)cc1)NC(=O)[C@H](C)NC(=O)[C@@H](N)[C@@H](C)O)[C@@H](C)CC)C(=O)NCC(=O)N[C@@H](CCCNC(=N)N)C(=O)N[C@@H](Cc1c[nH]c2ccccc12)C(=O)O (H-TAYF[S5]LIL[S5]GRW-OH) | 11 | 15 | > 100 |  |  |  |  |  |  |  | 18 | 11 | 1.6 | 
CC[C@H](C)[C@@H]1NC(=O)[C@H](CC(C)C)NC(=O)[C@@](C)(NC(=O)[C@H](Cc2ccccc2)NC(=O)[C@H](Cc2ccc(O)cc2)NC(=O)[C@H](C)NC(=O)[C@@H](N)[C@@H](C)O)CCC/C=C\CCC[C@@](C)(C(=O)NCC(=O)N[C@@H](CCCNC(=N)N)C(=O)N[C@@H](Cc2c[nH]c3ccccc23)C(=O)O)NC(=O)[C@H](CC(C)C)NC1=O (H-TAYF[S5]LIL[S5]GRW-OH; staple (Z) 5-9) | 25 | 22 | 5 |  |  |  |  |  |  |  | 41 | 5 | 8 | 4.3
CC(C)C[C@@H]1NC(=O)[C@H](CCCCN)NC(=O)[C@H](CC(C)C)NC(=O)[C@@](C)(NC(=O)[C@H](Cc2ccccc2)NC(=O)[C@H](Cc2ccc(O)cc2)NC(=O)[C@H](C)NC(=O)[C@@H](N)[C@@H](C)O)CCC/C=C\CCC[C@@](C)(C(=O)NCC(=O)N[C@@H](CCCNC(=N)N)C(=O)N[C@@H](Cc2c[nH]c3ccccc23)C(=O)O)NC1=O (H-TAYF[S5]LKL[S5]GRW-OH; staple (Z) 5-9) | 6 | 9 | 14 |  |  |  |  |  |  |  | 50 | 20 | 3 | 
C=CC[C@](C)(NC(=O)[C@H](CC(C)C)NC(=O)[C@H](CCCCN)NC(=O)[C@H](CC(C)C)NC(=O)[C@](C)(CC=C)NC(=O)[C@H](Cc1ccccc1)NC(=O)[C@H](Cc1ccc(O)cc1)NC(=O)[C@H](C)NC(=O)[C@@H](N)[C@@H](C)O)C(=O)NCC(=O)N[C@@H](CCCNC(=N)N)C(=O)N[C@@H](Cc1c[nH]c2ccccc12)C(=O)O (H-TAYF[X2]LKL[X2]GRW-OH) | > 111 | > 333 |  |  |  |  |  |  |  |  |  |  |  | 
C=CCCCC[C@](C)(NC(=O)[C@H](CC(C)C)NC(=O)[C@H](CCCCN)NC(=O)[C@H](CC(C)C)NC(=O)[C@](C)(CCCCC=C)NC(=O)[C@H](Cc1ccccc1)NC(=O)[C@H](Cc1ccc(O)cc1)NC(=O)[C@H](C)NC(=O)[C@@H](N)[C@@H](C)O)C(=O)NCC(=O)N[C@@H](CCCNC(=N)N)C(=O)N[C@@H](Cc1c[nH]c2ccccc12)C(=O)O (H-TAYF[X3]LKL[X3]GRW-OH) | 43 | 61 |  |  |  |  |  |  |  |  |  |  |  | 
CC(C)C[C@H](NC(=O)[C@H](CCCCN)NC(=O)[C@H](CC(C)C)NC(=O)[C@]1(C)CCC/C=C\CCC[C@](C)(N)C(=O)N[C@@H](C)C(=O)N[C@@H](Cc2ccc(O)cc2)C(=O)N[C@@H](Cc2ccccc2)C(=O)N1)C(=O)N[C@@H](C)C(=O)NCC(=O)N[C@@H](CCCNC(=N)N)C(=O)N[C@@H](Cc1c[nH]c2ccccc12)C(=O)O (H-[S5]AYF[S5]LKLAGRW-OH; staple (Z) 1-5) | 19 | 53 | > 100 |  |  |  |  |  |  |  | 25 | 4 | 6 | 

Continued by falling IC50 [1], values first:

IC50 [1] [µM] | IC50 [2] [µM] | IC50 [6] [µM] | Drug uptake [8] | Drug uptake [9] | Drug uptake [10] | Drug uptake [11] | Drug uptake [12] | Drug uptake [13] | Drug uptake [14] | Structure (SMILES) | CC50 [3] [µM] | EC50 [4] [µM] | selectivity ratio [5] | EC50 [7] [µM]
83 | 90 | 14 |  |  |  |  |  |  |  | CC(C)C[C@@H]1NC(=O)[C@H](CCCCN)NC(=O)[C@H](CC(C)C)NC(=O)[C@@](C)(NC(=O)[C@H](Cc2ccccc2)NC(=O)[C@H](Cc2ccc(O)cc2)NC(=O)[C@H](C)NC(=O)[C@@H](N)[C@@H](C)O)CC/C=C/CC[C@@](C)(C(=O)NCC(=O)N[C@@H](CCCNC(=N)N)C(=O)N[C@@H](Cc2c[nH]c3ccccc23)C(=O)O)NC1=O (H-TAYF[αMeNva(5-ylidene)]LKL[αMeNva(5-ylidene)]GRW-OH; staple (E) 5-9) | 40 | > 40 |  | 
44 | 48 |  |  |  |  |  |  |  |  | CC(C)C[C@@H]1NC(=O)[C@H](CCCCN)NC(=O)[C@H](CC(C)C)NC(=O)[C@@](C)(NC(=O)[C@H](Cc2ccccc2)NC(=O)[C@H](Cc2ccc(O)cc2)NC(=O)[C@H](C)NC(=O)[C@@H](N)[C@@H](C)O)CCCC/C=C/CCCC[C@@](C)(C(=O)NCC(=O)N[C@@H](CCCNC(=N)N)C(=O)N[C@@H](Cc2c[nH]c3ccccc23)C(=O)O)NC1=O (H-TAYF[X1]LKL[X1]GRW-OH; staple (E) 5-9) |  |  |  | 
6.2 | 17.5 | 25 | Not Active |  |  |  |  |  |  | CC(C)C[C@H](NC(=O)[C@H](CCCCN)NC(=O)[C@H](CC(C)C)NC(=O)[C@H](CC(C)C)NC(=O)[C@H](Cc1ccccc1)NC(=O)[C@H](Cc1ccc(O)cc1)NC(=O)[C@H](C)NC(=O)[C@@H](NC(=O)c1ccc2c(c1)C(=O)OC21c2ccc(O)cc2Oc2cc(O)ccc21)[C@@H](C)O)C(=O)N[C@@H](C)C(=O)NCC(=O)N[C@@H](CCCNC(=N)N)C(=O)N[C@@H](Cc1c[nH]c2ccccc12)C(=O)O (mixture of isomers) | 70 | 13 | 5 | 
6 | 5 | 25 | Active | Active | Active | Active | Active | Active | Active | CC(C)C[C@@H]1NC(=O)[C@H](CCCCN)NC(=O)[C@H](CC(C)C)NC(=O)[C@@](C)(NC(=O)[C@H](Cc2ccccc2)NC(=O)[C@H](Cc2ccc(O)cc2)NC(=O)[C@H](C)NC(=O)[C@@H](NC(=O)c2ccc3c(c2)C(=O)OC32c3ccc(O)cc3Oc3cc(O)ccc32)[C@@H](C)O)CCC/C=C\CCC[C@@](C)(C(=O)NCC(=O)N[C@@H](CCCNC(=N)N)C(=O)N[C@@H](Cc2c[nH]c3ccccc23)C(=O)O)NC1=O (mixture of isomers) | > 125 | 11 | > 11 | 
